ChEMBL document CHEMBL6177979, “Exploring the Phototherapeutic Applications of Mitochondria-Targeted COUPY Photocages of Antitumor Drugs” (J Med Chem, 2025)
Each block holds one compound with its values, some of them ahead of it. Active and inactive are the calls of the source. The rule behind the calls is not given here.

What was measured:
[1] = Drug localization in mitochondria of human HeLa cells at 1 uM incubated for 30 mins by Mito-tracker green dye based confocal scanning microscopic analysis; type: ADME; conditions: 0.5 h
Summary of the method: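 Cells washed with DPBS and imaged live by confocal at 37 °C with 5% CO2: compound excited at 561 nm (detection 570–670 nm), MTG at 488 nm. Colocalization coefficients from 5 stacks of about 25 cells.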

[2] = Photoactivation of the compound in PBS/ACN irradiation with visible light at 530 nm 150 mW cm2 incubated for 2 hrs by RP-HPLC analysis; set-up: dose or concentration left out as unconfirmed; conditions: buffer
Summary of the method: (§1)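 Caged compound (20 μM) with 4-dimethylaminopyridine internal standard (20 μM) in PBS/ACN 8:2 at 37 °C. First held 2 h in the dark for stability, then irradiated with a 470–750 nm LED centred at 530 nm while stirred. Release followed by RP-HPLC with formic acid/water–ACN gradients.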

[3] = Induction of ROS generation in PBS buffer assessed as increase in singlet oxygen by measuring increase in SOSG fluorescence intensity at 10 uM irradiated with green light 505 nm 100 mW/cm2 for 15 mins by SOSG probe based analysis; type: functional
Summary of the method: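 Cell-free fluorogenic probe test. Compound (10 μM) in PBS with 2% DMSO plus SOSG (5 μM, singlet oxygen) or DHR123 (10 μM, superoxide), irradiated with green LED light (505 ± 35 nm, 100 mW cm–2), with the rise in probe fluorescence followed. Positive references were Rose Bengal (SOSG) and methylene blue (DHR123). Scavenger controls used sodium azide-saturated PBS (singlet oxygen) or tiron-saturated PBS (superoxide).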

[4] = Drug uptake in human HeLa cells assessed as increase in fluorescence intensity at 1 uM incubated for 30 mins by DAPI staining based confocal microscopic analysis; type: ADME, cell-based; conditions: 0.5 h
Summary of the method: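 HeLa cells seeded on glass-bottom dishes in DMEM with 10% FBS. After 24 h, incubated 30 min at 37 °C with compound (1 μM) in supplemented DMEM. Washed three times with DPBS, kept in phenol red-free low-glucose DMEM, imaged live by confocal with 561 nm excitation and 570–670 nm detection.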

[5] = Drug accumulation in human HeLa cells assessed as mitochondrial localization at 1 uM incubated for 30 mins by Hoechst 33342 staining based live cell confocal microscopic analysis; type: ADME; conditions: 0.5 h
Summary of the method: (§2)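 Live HeLa cells (DMEM, 4.5 g/L glucose, 10% FBS, pen-strep) on glass-bottom dishes; 24 h after seeding, incubated 30 min at 37 °C with compound (1 or 2 μM) in DMEM + 10% FBS. Cells were washed three times with DPBS and imaged at 37 °C, 5% CO2 in phenol-red-free low-glucose DMEM. Excitation 561 nm, emission 570–670 nm. For co-staining, MitoTracker Green FM (0.1 μM) was co-incubated 30 min in nonsupplemented DMEM and excited at 488 nm.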

[6] = Phototoxic index, ratio of IC50 for cytotoxicity against human HeLa cells assessed as reduction in cell viability incubated for 2 hrs under dark condition by MTT assay to IC50 for photocytotoxicity in human HeLa cells assessed as reduction in cell viability irradiated with 550 nm 4 mW/cm^-2 green-yellow […] and measured after 48 hrs by MTT assay; type: toxicity, cell-based; conditions: read-out: Ratio IC50
Summary of the method: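 Phototoxic index is dark IC50 divided by light IC50, HeLa MTT assay. Cells had 1 h compound in the dark, then 1 h dark or 550 nm LED (4 mW/cm2 pulsed, 7.2 J cm–2), then 48 h after medium change.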

[7] = Photophysical property of the compound assessed as fluorescence quantum yield; type: physicochemical
Summary of the method: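 Fluorescence quantum yield by the comparative method against cresyl violet in ethanol (ΦF 0.54). Optically matched solutions with absorbance below 0.1 at 540 nm excitation. Calculated from integrated emission, absorbance and refractive indexes.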

HeLa [8] = assay: Cytotoxicity against human HeLa cells assessed as reduction in cell viability at 100 uM incubated for 2 hrs under dark condition by MTT assay; type: functional, cell-based
Summary of the method: (§3)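 HeLa or U87-MG cells seeded at 5000/well in DMEM with 10% FBS and 1% penicillin-streptomycin, grown 24 h. Compound added at 0–200 μM final (0.5% DMSO) for 1 h at 37 °C in the dark. Then 1 h dark or 550 nm pulsed LED (4 mW/cm2, 1 min on/1 min off; 7.2 J cm–2). Medium refreshed, 48 h incubation, MTT read-out. IC50 from sigmoidal dose–response curves, n = 3.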

[9] = Induction of singlet oxygen quantum yield under irradiation with green light 505 nm 100 mW/cm2 by; type: functional
Summary of the method: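 Singlet oxygen quantum yield measured in air-saturated DCM (bubbled 15 min). DPBF trap at ~1.0 absorbance (50 μM); compound absorbance set to 0.06 at 505 nm. Irradiated with LED at 505 ± 35 nm, 100 mW cm–2.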

[10] = Induction of ROS generation in PBS buffer assessed as increase in superoxide anion radical level by measuring increase in DHR123 fluorescence intensity at 10 uM irradiated with 505 nm 100 mW/cm2 green light for 15 mins by DHR123 probe based analysis
[11] = Photochemical property of compound assessed as uncaging quantum yields; type: physicochemical
Summary of the method: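 Uncaging quantum yields derived from photon flux (DAE actinometry) together with photolysis rate parameters. Photolysis run in PBS/ACN 8:2 at 37 °C under a 530 nm-centred LED.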

[12] = Drug localization in lysosome of human HeLa cells at 1 uM incubated for 30 mins by Lysotracker green dye based confocal scanning microscopic analysis; type: ADME, subcellular; conditions: 0.5 h
Summary of the method: (§4)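 HeLa cells incubated with compound (1 μM) for 30 min at 37 °C in nonsupplemented DMEM. LysoTracker Green FM added for the last 5 min and WGA Alexa Fluor 633 for the last 20 min. Cells washed with DPBS and imaged live by confocal at 37 °C: compound excited at 561 nm (570–670 nm), LTG at 488 nm, WGA at 633 nm. Pearson's coefficient from 5 stacks, about 25 cells each.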

[13] = Photoactivation of the compound in PBS/ACN incubated for 2 hrs by RP-HPLC analysis; conditions: buffer; summary of the method: as §1
HeLa [14] = assay: Photocytotoxicity in human HeLa cells assessed as reduction in cell viability irradiated with 550 nm 4 mW/cm^-2 green-yellow LED light for 1 hr and measured after 48 hrs by MTT assay; type: toxicity, cell-based; conditions: 49 h; summary of the method: as §3
HeLa [15] = assay: Photocytotoxicity in human HeLa cells assessed as reduction in cell viability irradiated with 550 nm 4 mW/cm^-2 green-yellow LED light for 1 hr and measured after 48 hrs in presence of 4-PBA by MTT assay; type: toxicity, cell-based; conditions: 49 h; summary of the method: as §3
[16] = Drug localization in Endosome of human HeLa cells at 1 uM incubated for 30 mins by wheat germ agglutinin alexa fluor 633 probe based analysis; type: ADME, subcellular; conditions: 0.5 h; summary of the method: as §4
[17] = Drug localization in lysosome of human HeLa cells at 1 uM incubated for 30 mins by wheat germ agglutinin alexa fluor 633 probe based analysis; type: ADME, subcellular; conditions: 0.5 h; summary of the method: as §4
HeLa [18] = assay: Photocytotoxicity in human HeLa cells assessed as reduction in cell viability irradiated with 550 nm 4 mW/cm^-2 green-yellow LED light for 1 hr and measured after 48 hrs in presence of CLB by MTT assay; type: toxicity, cell-based; conditions: 49 h; summary of the method: as §3
[19] = Drug localization in lysosome of human HeLa cells at 1 uM incubated for 30 mins by Lysotracker green dye based analysis; type: ADME, subcellular; conditions: 0.5 h; summary of the method: as §4
[20] = Drug localization in […] of human HeLa cells at 1 uM incubated for 30 mins by Lysotracker green dye based confocal scanning microscopic analysis; type: ADME, subcellular; conditions: 0.5 h; summary of the method: as §4
[21] = Photocytotoxicity in human U-87 MG cells assessed as reduction in cell viability irradiated with 550 nm 4 mW/cm^-2 green-yellow LED light for […] and measured after 48 hrs by MTT assay; type: toxicity, cell-based, U-87MG ATCC; summary of the method: as §3
U-87 MG [22] = assay: Cytotoxicity against human U-87 MG cells assessed as reduction in cell viability incubated for 2 hrs under dark condition by MTT assay; type: functional, cell-based, U-87MG ATCC; summary of the method: as §3
U-87 MG [23] = assay: Cytotoxicity against human U-87 MG cells assessed as reduction in cell viability incubated for 2 hrs under dark condition by resazurin assay; type: functional, cell-based; conditions: U-87MG ATCC
[24] = Drug accumulation in human HeLa cells assessed as mitochondrial localization at 2 uM incubated for 30 mins by Hoechst 33342 staining based live cell confocal microscopic analysis; type: ADME; conditions: 0.5 h; summary of the method: as §2

Drug uptake [1]: Active
Activity [2]: Active
Drug uptake [4]: Active
Drug uptake [5]: Active
Activity [7]: 0.23
Activity [11]: 3.89e-05
Drug uptake [12]: Active
Activity [13]: Active
Compound: CCCCCC[n+]1ccc(/C(C#N)=C2/C=C(C(C)OC(=O)CCCc3ccccc3)c3ccc(N(CC)CC)cc3O2)cc1.[Br-] (stereo not drawn)
Activity [3]: Active
selectivity ratio at 48 h [6]: 131
IC50 (HeLa [8]): 3.54 µM
Activity [9]: 0.05
Activity [10]: Active

Compound: O=C(O)CCCc1ccc(N(CCCl)CCCl)cc1 [CHLORAMBUCIL]
IC50 (HeLa [8]): > 100 µM

Compound: CCCCCC[n+]1ccc(/C(C#N)=C2/C=C(C)c3ccc(N(CC)CC)cc3O2)cc1
Activity [3]: Active
Activity [10]: Active

Compound: CCN(CC)c1ccc2c(c1)O/C(=C(/C#N)c1cc[n+](CCC[N+](C)(C)C)cc1)C=C2C(C)OC(=O)CCCc1ccc(N(CCCl)CCCl)cc1.[Cl-].[Cl-] (stereo not drawn)
Activity [2]: Active
Activity [3]: Active
Activity (HeLa [14]): Non-toxic
Activity (HeLa [15]): Non-toxic
Drug uptake [4]: Active
Drug uptake [16]: Active
selectivity ratio at 48 h [6]: 3.7
Activity [7]: 0.09
IC50 (HeLa [8]): 41 µM
Activity [9]: < 0.01
Drug uptake [17]: Active
Activity (HeLa [18]): Non-toxic
Activity [10]: Active
Activity [11]: 1.07e-05
Drug uptake [19]: Active
Drug uptake [20]: Active
Activity [13]: Active

Compound: O=C(O)CCCc1ccccc1
IC50 (HeLa [8]): > 100 µM

Compound: CCCCCC[n+]1ccc(/C(C#N)=C2/C=C(C(C)OC(=O)CCCc3ccc(N(CCCl)CCCl)cc3)c3ccc(N(CC)CC)cc3O2)cc1.[Cl-] (stereo not drawn)
IC50 at 48 h [21]: 0.12 µM
Drug uptake [1]: Active
Activity [2]: Active
Activity [3]: Active
Activity (HeLa [14]): Non-toxic
Activity (HeLa [15]): Non-toxic
Drug uptake [4]: Active
selectivity ratio at 48 h [6]: 40
Activity [7]: 0.07
IC50 (HeLa [8]): 3.76 µM
Activity [9]: < 0.01
Activity (HeLa [18]): Non-toxic
Activity [10]: Active
Activity [11]: 1.3e-05
Drug uptake [12]: Active
IC50 (U-87 MG [22]): 6.72 µM
Activity [13]: Active
Activity (U-87 MG [23]): Active

Drug uptake [24]: Active
Activity [7]: 0.26
Compound: CCCCCC[n+]1ccc(/C(C#N)=C2/C=C(C(C)O)c3ccc(N(CC)CC)cc3O2)cc1.[Cl-] (stereo not drawn)
Activity [3]: Active
selectivity ratio at 48 h [6]: 40
IC50 (HeLa [8]): 27.2 µM
Activity [10]: Active
